Experimental data published in ChEMBL document CHEMBL4715912, “Discovery of a novel series of indolinylpyrimidine-based GPR119 agonists: Elimination of ether-a-go-go-related gene liability using a hydrogen bond acceptor-focused approach” (Bioorg Med Chem, 2021).
Calls of active or inactive are those of the source. The calls are words filed in the database; no cut-off is given here.

How the values were obtained:
[1] = biological target: hERG (KCNH2) (Homo sapiens, UniProt Q12809); assay: Inhibition of human ERG expressed in CHO cells at 10 uM incubated for 5 mins by patch-clamp assay relative to control; format: cell-based; settings: CHO cells expressing human ERG
Procedure, shortened: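 hERG-expressing CHO cells grown at 32 °C, recorded by population patch clamp after amphotericin B perforation; PBS with Ca/Mg outside, KCl/EGTA/HEPES pH 7.3 inside. Holding −80 mV, step to 40 mV 2 s, then −50 mV 2 s; peak tail current before and after 5 min compound exposure. Percent inhibition = 100 − post/pre × 100; mean ± SD, n = 4.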

[2] = Oral bioavailability in rat at 1 mg/kg by LC/MS/MS analysis; format: ADME, organism-based; settings: in vivo
Procedure, shortened: (§1)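 Cassette dosing, given by mouth at 1 mg/kg in 0.5% methylcellulose aqueous solution, with intravenous arm at 0.1 mg/kg, to non-fasted animals. Blood collected after dosing, plasma deproteinized and centrifuged, compound measured by LC/MS/MS.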

[3] = AUC in rat at 1 mg/kg, po by LC/MS/MS analysis; format: ADME, organism-based; parameters: dose 1 mg/kg; settings: in vivo; procedure, shortened: as §1
[4] = Volume of distribution at steady state in rat at 0.1 mg/kg, iv by LC/MS/MS analysis; format: ADME, organism-based; settings: in vivo, read-out: Vdss
Procedure, shortened: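 Cassette intravenous dosing at 0.1 mg/kg to non-fasted animals. Plasma taken from blood samples, deproteinized and centrifuged, and compound levels in supernatant quantified by LC/MS/MS.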

[5] = biological target: T1, glucose-dependent insulinotropic receptor (Mesocricetus auratus, UniProt A0A1U8CD06); assay: Agonist activity at GPR119 in glucose-induced golden hamster HIT-T15 cells assessed as increase in insulin secretion after 2 hrs by A1phaLISA; format: cell-based
T1 sequence (A0A1U8CD06 whole entry): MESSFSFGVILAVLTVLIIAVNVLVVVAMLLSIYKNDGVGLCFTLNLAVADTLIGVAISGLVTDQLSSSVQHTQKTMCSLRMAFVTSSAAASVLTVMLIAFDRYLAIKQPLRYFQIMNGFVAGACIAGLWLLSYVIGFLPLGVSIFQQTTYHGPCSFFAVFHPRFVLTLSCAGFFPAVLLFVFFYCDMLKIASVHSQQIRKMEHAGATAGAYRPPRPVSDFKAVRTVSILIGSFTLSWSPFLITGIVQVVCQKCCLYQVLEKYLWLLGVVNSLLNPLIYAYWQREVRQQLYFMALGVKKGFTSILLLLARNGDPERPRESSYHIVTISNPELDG
Procedure, shortened: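 HIT-T15 hamster β-cells seeded 5×10^4 cells/well, next day pre-incubated 2 h in KRBH buffer (0.2% BSA). Then exposed to compounds in KRBH with 0.2% fatty acid free BSA and 10 mmol/L glucose for 2 h at 37 °C; secreted insulin in supernatant quantified by AlphaLISA. EC50 reported from n = 2.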

[6] = test system: Rattus norvegicus; assay: Antidiabetic activity in N-STZ 1.5 rat assessed as increase in plasma insulin level at 1 to 3 mg/kg, po pre-treated for 60 mins followed by 1.5 g/kg glucose treatment and measured up to 120 mins by radioimmunoassay; format: functional, organism-based; settings: dose 1-3 mg/kg, time min <=180
Procedure, shortened: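 Male N-STZ1.5 rats, 25–30 weeks old, fasted overnight, dosed orally with compound or 0.5% methylcellulose vehicle; 60 min later oral glucose load 1.5 g/kg. Tail-vein blood taken pre-dose, at 0, 10, 30, 60 and 120 min; plasma glucose by autoanalyzer, insulin by radioimmunoassay. AUC computed; mean ± SD, n = 6; one-tailed Williams' test.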

Chain of hERG (KCNH2) (Q12809 whole entry): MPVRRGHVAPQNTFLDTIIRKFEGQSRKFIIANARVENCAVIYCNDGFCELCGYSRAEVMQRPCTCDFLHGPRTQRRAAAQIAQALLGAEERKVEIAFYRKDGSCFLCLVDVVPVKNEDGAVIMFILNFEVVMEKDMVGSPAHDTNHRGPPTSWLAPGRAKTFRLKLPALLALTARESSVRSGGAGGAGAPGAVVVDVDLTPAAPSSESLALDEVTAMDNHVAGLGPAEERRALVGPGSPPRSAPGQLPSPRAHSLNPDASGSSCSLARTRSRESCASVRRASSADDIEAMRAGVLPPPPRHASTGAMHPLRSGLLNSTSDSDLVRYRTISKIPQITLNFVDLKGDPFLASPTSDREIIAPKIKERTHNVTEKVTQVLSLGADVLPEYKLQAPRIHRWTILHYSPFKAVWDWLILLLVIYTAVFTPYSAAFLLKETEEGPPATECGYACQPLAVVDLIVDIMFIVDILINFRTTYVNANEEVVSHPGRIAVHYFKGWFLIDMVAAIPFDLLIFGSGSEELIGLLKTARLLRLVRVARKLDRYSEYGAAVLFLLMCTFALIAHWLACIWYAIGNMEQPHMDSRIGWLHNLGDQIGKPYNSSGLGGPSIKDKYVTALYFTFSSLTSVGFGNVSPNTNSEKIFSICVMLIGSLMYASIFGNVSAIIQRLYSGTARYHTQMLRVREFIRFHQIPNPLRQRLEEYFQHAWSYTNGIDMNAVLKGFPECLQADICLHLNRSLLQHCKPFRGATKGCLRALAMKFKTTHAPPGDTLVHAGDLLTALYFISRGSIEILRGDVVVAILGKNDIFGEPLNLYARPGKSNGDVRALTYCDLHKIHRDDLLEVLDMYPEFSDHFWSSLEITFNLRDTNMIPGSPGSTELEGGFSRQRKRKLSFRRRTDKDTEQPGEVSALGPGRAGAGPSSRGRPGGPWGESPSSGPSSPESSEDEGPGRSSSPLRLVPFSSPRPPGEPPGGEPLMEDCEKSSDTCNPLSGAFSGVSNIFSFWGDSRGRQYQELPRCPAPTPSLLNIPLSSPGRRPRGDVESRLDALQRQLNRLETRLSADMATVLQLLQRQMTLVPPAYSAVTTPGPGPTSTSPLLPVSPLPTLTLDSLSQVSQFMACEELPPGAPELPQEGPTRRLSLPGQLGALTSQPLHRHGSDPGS

- bioavailability [2]: 24%
- AUC [3]: 1670 ng·h/mL
- Vd [4]: 0.332 L/kg
- EC50 [5]: 25 nM
SMILES: CC(C)c1noc(N2CCC(Oc3cc(N4CCc5cc(N6CCC[C@H](O)C6=O)ccc54)ncn3)CC2)n1
- inhibition at 5 min, 10 µM [1]: 31%
- Activity [6]: Active
